Data set [1] is described as follows: folding enthalpy; higher = less favourable; fluorescence melt of hairpins on a sequencing array, two-state fit. To be noted: sodium 0.088 M. In a few lines:
(§1)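 Cy3 signals were normalised both to pre-quench Cy3 and to control constructs. They came from library hairpins carrying annealed Cy3 and quencher oligos on a sequenced MiSeq flow cell, imaged in 50 mM Na-HEPES pH 8.0, 25 mM NaCl, in 2.5 °C steps up to 60 °C. Bootstrapped two-state fits gave melting temperature and folding enthalpy, and four replicates were combined by inverse variance. Fitted temperatures were then raised by 9.35 °C to match UV melts.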

Data set [2] in a line: melting temperature; fluorescence melt of hairpins on a sequencing array, two-state fit, raised by 9.35 °C to match UV melts. To be noted: sodium 0.088 M. In a few lines:
as §1

On to GAGAGAGCGAAAGCTCTC (((..(((....)))))), for which the folding enthalpy in data set [1] is -9.57 kcal/mol. Further, in data set [2], the Tm is 56.7 °C.

Take GAGAGAGGAAACTCTTTC ((.((((....)))).)): in data set [1], the folding enthalpy was -20.5 kcal/mol. In addition, in data set [2], the Tm worked out at 29.9 °C.

For the sequence GAGAGCCGAAAGGCCTC (((.(((....)))))), in data set [1], the folding enthalpy is -15.6 kcal/mol. Further, the Tm in data set [2] worked out at 55.3 °C.

With GAGAGCGAAAGCTCCTC ((((((....))).))), in data set [1], the folding enthalpy was -10.3 kcal/mol. Besides, the Tm in data set [2] worked out at 49 °C.

In the case of GAGAGCGAAAGCTTACTC ((((((....)))..))), the folding enthalpy in data set [1] was -12.3 kcal/mol. In addition, in data set [2], the Tm was determined as 30.6 °C.

For GAGAGCGGAAACACTCTC (((((.(....).))))), in data set [1], the folding enthalpy was -28.1 kcal/mol. The Tm in data set [2] was determined as 43 °C.

As for GAGAGCGGAAACGCCCTC (((.(((....))).))), the folding enthalpy in data set [1] was -16.7 kcal/mol. In addition, the Tm in data set [2] came out at 47.2 °C.

Regarding GAGAGCGGAAACGCTTTC ((.((((....)))).)), in data set [1], the folding enthalpy was -17.3 kcal/mol. Besides, in data set [2], the Tm came out at 46.4 °C.

As to GAGAGCGGAAACGTTCTC ((((.((....)).)))), the folding enthalpy in data set [1] was -34.6 kcal/mol. Moreover, the Tm in data set [2] was 49.1 °C.

On to GAGAGGCGAAAGCCGCTC (((.(((....))).))), for which, in data set [1], the folding enthalpy is -18.9 kcal/mol. The Tm in data set [2] was 66.1 °C.

For GAGAGGGGAAACTCTCTC (((((.(....).))))), the folding enthalpy in data set [1] is -26.2 kcal/mol. For the same sequence, the Tm in data set [2] came out at 49.4 °C.

On to GAGAGTGCGAAAGCACTC (((..(((....)))))), for which, in data set [1], the folding enthalpy is -7.98 kcal/mol. In addition, in data set [2], the Tm was 64.5 °C.

In the case of GAGAGTGGAAACACCCTC (((.(((....))).))), the folding enthalpy in data set [1] was -26.8 kcal/mol. In addition, the Tm in data set [2] is 36 °C.

With GAGAGTGGAAACGCTCTC (((((.(....).))))), the folding enthalpy in data set [1] was -36.8 kcal/mol. Also, in data set [2], the Tm came to 51.7 °C.

As for GAGATAACGAAAGTTCTC (((..(((....)))))), in data set [1], the folding enthalpy was -20.8 kcal/mol. The Tm in data set [2] turned out to be 30.7 °C.

Regarding GAGATACCGAAAGGTCTC (((..(((....)))))), the folding enthalpy in data set [1] is -15.6 kcal/mol. In data set [2], the Tm turned out to be 34.3 °C.

Consider GAGATACGAAAGTAACTC (((.(((....))).))), for which the folding enthalpy in data set [1] was -26 kcal/mol. Further, in data set [2], the Tm was determined as 44.7 °C.

GAGATACGAAAGTACTC (((.(((....)))))): the folding enthalpy in data set [1] was -19.9 kcal/mol. Moreover, the Tm in data set [2] was 36.7 °C.

For the sequence GAGATACGAAAGTAGCTC (((.(((....))).))), the folding enthalpy in data set [1] was -40.8 kcal/mol. The Tm in data set [2] came out at 57.5 °C.

Consider GAGATCCGAAAGGACTC (((.(((....)))))), for which the folding enthalpy in data set [1] is -18.9 kcal/mol. For the same sequence, the Tm in data set [2] turned out to be 44.2 °C.

For GAGATGCGAAAGCACTC (((.(((....)))))), the folding enthalpy in data set [1] is -19.2 kcal/mol. Besides, the Tm in data set [2] worked out at 48.4 °C.

GAGATGGGAAACCATTTC ((.((((....)))).)): the folding enthalpy in data set [1] is -26.8 kcal/mol. In data set [2], the Tm came to 35 °C.

For the sequence GAGATGGGAAACCGTCTC ((((.((....)).)))), the folding enthalpy in data set [1] was -38.2 kcal/mol. For the same sequence, the Tm in data set [2] amounted to 49.6 °C.

Turning to GAGATGGGAAACTATCTC (((((.(....).))))), in data set [1], the folding enthalpy was -32 kcal/mol. Further, in data set [2], the Tm amounted to 40.7 °C.

Turning to GAGCAAGCGAAAGCTCTC (((..(((....)))))), the folding enthalpy in data set [1] is -11.6 kcal/mol. Also, the Tm in data set [2] is 35.1 °C.

As for GAGCACGAAAGTGACTC ((((((....))).))), the folding enthalpy in data set [1] is -19.5 kcal/mol. Besides, in data set [2], the Tm came out at 47.3 °C.

With GAGCAGAAATGCTC (((((....))))), the folding enthalpy in data set [1] was -29.8 kcal/mol. In addition, the Tm in data set [2] stood at 53.6 °C.

Consider GAGCAGGGAAACCTACTC (((.(((....))).))), for which the folding enthalpy in data set [1] is -22.1 kcal/mol. Further, the Tm in data set [2] turned out to be 39.5 °C.

Turning to GAGCATGGAAACATGCCC (.(((((....))))).), the folding enthalpy in data set [1] was -12.8 kcal/mol. Besides, the Tm in data set [2] is 44 °C.

On to GAGCATGGAAACGTGCTC (((((.(....).))))), for which the folding enthalpy in data set [1] is -47.3 kcal/mol. Moreover, the Tm in data set [2] was 52.9 °C.

With GAGCCACGAAAGTGACTC (((.(((....))).))), the folding enthalpy in data set [1] was -45.2 kcal/mol. Also, the Tm in data set [2] amounted to 54.5 °C.

Turning to GAGCCACGAAAGTGCTC (((.(((....)))))), the folding enthalpy in data set [1] was -19.9 kcal/mol. Moreover, in data set [2], the Tm amounted to 54.2 °C.

Turning to GAGCCAGCGAAAGCTCTC (((..(((....)))))), in data set [1], the folding enthalpy is -10.3 kcal/mol. Further, in data set [2], the Tm worked out at 34.8 °C.

Consider GAGCCAGGAAACTGGCCC (.(((((....))))).), for which, in data set [1], the folding enthalpy was -11.3 kcal/mol. Also, the Tm in data set [2] was determined as 45.8 °C.

With GAGCCCCCGAAAGGGCTC (((..(((....)))))), the folding enthalpy in data set [1] is -32.3 kcal/mol. Further, the Tm in data set [2] was found to be 65.4 °C.

Consider GAGCCCGAAAGGGACTC ((((((....))).))), for which the folding enthalpy in data set [1] was -22.9 kcal/mol. In data set [2], the Tm is 54.8 °C.

Regarding GAGCCCGAAAGGGGGCTC ((((((....)))..))), in data set [1], the folding enthalpy is -22.8 kcal/mol. Also, the Tm in data set [2] was 68.6 °C.

As for GAGCCCGCGAAAGCGCTC (((..(((....)))))), the folding enthalpy in data set [1] is -11.2 kcal/mol. Moreover, the Tm in data set [2] turned out to be 39.2 °C.

Consider GAGCCCGGAAACGGGTTC ((.((((....)))).)), for which the folding enthalpy in data set [1] is -27 kcal/mol. In addition, in data set [2], the Tm was 56.7 °C.

As for GAGCCGGCGAAAGCCCTC (((..(((....)))))), in data set [1], the folding enthalpy is -8.17 kcal/mol. The Tm in data set [2] came out at 28.7 °C.

Take GAGCCTGGAAACAGACTC (((.(((....))).))): the folding enthalpy in data set [1] was -31.9 kcal/mol. Moreover, the Tm in data set [2] was 43.6 °C.

For GAGCCTGGAAACGGGTTC ((.((.(....).)).)), the folding enthalpy in data set [1] was -27.5 kcal/mol. In data set [2], the Tm stood at 36.4 °C.

For GAGCGACCGAAAGGTCTC (((..(((....)))))), the folding enthalpy in data set [1] was -10.2 kcal/mol. Besides, the Tm in data set [2] was 33.1 °C.

As for GAGCGCCGAAAGGCTCTC (((.(((....))).))), in data set [1], the folding enthalpy was -21.4 kcal/mol. Moreover, the Tm in data set [2] was 50.7 °C.

In the case of GAGCGCGAAAGCGACCTC ((((((....)))..))), the folding enthalpy in data set [1] is -11.8 kcal/mol. In data set [2], the Tm was found to be 46.6 °C.

Regarding GAGCGCGAAAGCGCCCTC ((((((....)))..))), in data set [1], the folding enthalpy was -7.61 kcal/mol. The Tm in data set [2] stood at 46.8 °C.

With GAGCGCGAAAGCGTACTC ((((((....)))..))), the folding enthalpy in data set [1] was -12.1 kcal/mol. Further, in data set [2], the Tm worked out at 44.4 °C.

GAGCGGACGAAAGTCCTC (((..(((....)))))): in data set [1], the folding enthalpy is -8.32 kcal/mol. For the same sequence, the Tm in data set [2] came to 29.9 °C.

GAGCGGGCGAAAGCCCTC (((..(((....)))))): the folding enthalpy in data set [1] is -6.71 kcal/mol. Also, in data set [2], the Tm worked out at 25.9 °C.

As to GAGCGGGGAAACCTGCTC ((((.((....)).)))), in data set [1], the folding enthalpy is -30.6 kcal/mol. In data set [2], the Tm worked out at 57.3 °C.

Consider GAGCGTCCGAAAGGACTC (((..(((....)))))), for which the folding enthalpy in data set [1] is -7.91 kcal/mol. Moreover, the Tm in data set [2] was 30.7 °C.

Regarding GAGCGTGGAAACACACTC (((.(((....))).))), the folding enthalpy in data set [1] was -30.5 kcal/mol. In data set [2], the Tm came to 45.9 °C.

As for GAGCGTGGAAACACGTTC ((.((((....)))).)), in data set [1], the folding enthalpy was -24.7 kcal/mol. Further, in data set [2], the Tm came out at 52.5 °C.

Regarding GAGCGTGGAAACATGCTC ((((.((....)).)))), the folding enthalpy in data set [1] is -55.5 kcal/mol. In data set [2], the Tm was found to be 55 °C.

Regarding GAGCGTGGAAACGCGTTC ((.((.(....).)).)), in data set [1], the folding enthalpy was -12.1 kcal/mol. The Tm in data set [2] amounted to 51.7 °C.

(Values after the array DNA melting data of Ke et al. (doi:10.1101/2024.01.08.574731).)
